From ChEMBL document CHEMBL3232894, “Discovery of AMG 925, a FLT3 and CDK4 dual kinase inhibitor with preferential affinity for the activated state of FLT3” (J Med Chem, 2014)
The source made the active and inactive calls. No cut-off for these calls is given here.

How the values were obtained:
[1] = Clearance in iv dosed cynomolgus monkey; type: ADME, organism-based, Macaca fascicularis; conditions: in vivo
How it was run: (§1)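 Intravenous and oral (gavage, solution) PK in rat, dog and cynomolgus monkey. The rat vehicle for both routes was water/acetate/tween at pH 4, 96/3/1 (v/v/v). Dog and monkey iv doses used 40% PG aqueous solution at pH 2, and their oral doses used 20% captisol aqueous solution.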

[2] = biological target: Cyclin-dependent kinase 4 (Homo sapiens, UniProt P11802); test: Inhibition of CDK4 in human COLO205 cells assessed as inhibition of Rb phosphorylation at Ser780 after 24 hrs
Chain of Cyclin-dependent kinase 4 (P11802 whole entry): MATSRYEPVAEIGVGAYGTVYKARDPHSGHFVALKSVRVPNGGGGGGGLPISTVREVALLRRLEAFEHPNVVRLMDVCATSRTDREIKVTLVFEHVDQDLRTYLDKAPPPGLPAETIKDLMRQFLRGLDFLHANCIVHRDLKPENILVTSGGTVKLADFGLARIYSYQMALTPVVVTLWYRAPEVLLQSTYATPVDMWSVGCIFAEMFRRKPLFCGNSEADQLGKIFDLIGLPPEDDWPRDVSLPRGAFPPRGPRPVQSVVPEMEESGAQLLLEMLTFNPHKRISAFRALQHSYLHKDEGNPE

[3] = biological target: Receptor-type tyrosine-protein kinase FLT3 (Homo sapiens, UniProt P36888, D835H); test: Binding affinity to FLT3 D835H mutant (unknown origin)
[4] = AUC in po dosed CrTac:NCR-Foxn1nu (NCR) nude mouse xenografted with human MOLM13 cells administered qd for 8 days; type: ADME, organism-based, MOLM-13; conditions: in vivo
How it was run: (§2)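 Oral dosing once daily, day 5 to day 13, in NCR nude mice bearing established subcutaneous human MOLM13 AML xenografts, at 25, 50, 75 and 150 mg/kg against a vehicle group. Tumor growth inhibition read on day 14. AUC comes from terminal PK on plasma collected after the final dose.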

[5] = test system: Tumour; test: Decrease in Rb phosphorylation at Ser780 in tumor of CrTac:NCR-Foxn1nu (NCR) nude mouse xenografted with human MOLM13 cells at 50 to 150 mg/kg, po after 3 to 24 hrs; type: functional, organism-based; conditions: Neoplasm, MOLM-13
How it was run: (§3)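 MOLM13 tumor-bearing mice received a single oral dose of 50, 75 or 150 mg/kg. Tumors were harvested at 3, 6 and 24 h, and lysates were assayed for pSTAT5 and pRb. Unbound plasma levels were measured at the same time points. Results are mean ± SEM, n = 3 per group and n = 6 for vehicle.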

[6] = test system: MOLM-13; test: Antitumor activity against human MOLM13 cells xenografted in CrTac:NCR-Foxn1nu (NCR) nude mouse assessed as tumor growth inhibition at 150 mg/kg, po administered qd for 8 days; type: functional; conditions: MOLM-13, 192 h, read-out: TGI; how it was run: as §2
[7] = test system: COLO 205; test: Antiproliferative activity against Rb-positive human COLO205 cells assessed as incorporation of [14C]thymidine into DNA after 72 hrs by beta-plate counting analysis
[8] = Oral bioavailability in rat; type: ADME, organism-based; conditions: in vivo; how it was run: as §1
[9] = biological target: T1, Receptor-type tyrosine-protein kinase FLT3 (Homo sapiens, UniProt P36888); test: Inhibition of GST-fused human FLT3 cytoplasmic domain (amino acids 564 to 993) using Ulight-JAK1 as substrate after 1 hr by TR-FRET assay
T1 sequence (P36888 whole entry): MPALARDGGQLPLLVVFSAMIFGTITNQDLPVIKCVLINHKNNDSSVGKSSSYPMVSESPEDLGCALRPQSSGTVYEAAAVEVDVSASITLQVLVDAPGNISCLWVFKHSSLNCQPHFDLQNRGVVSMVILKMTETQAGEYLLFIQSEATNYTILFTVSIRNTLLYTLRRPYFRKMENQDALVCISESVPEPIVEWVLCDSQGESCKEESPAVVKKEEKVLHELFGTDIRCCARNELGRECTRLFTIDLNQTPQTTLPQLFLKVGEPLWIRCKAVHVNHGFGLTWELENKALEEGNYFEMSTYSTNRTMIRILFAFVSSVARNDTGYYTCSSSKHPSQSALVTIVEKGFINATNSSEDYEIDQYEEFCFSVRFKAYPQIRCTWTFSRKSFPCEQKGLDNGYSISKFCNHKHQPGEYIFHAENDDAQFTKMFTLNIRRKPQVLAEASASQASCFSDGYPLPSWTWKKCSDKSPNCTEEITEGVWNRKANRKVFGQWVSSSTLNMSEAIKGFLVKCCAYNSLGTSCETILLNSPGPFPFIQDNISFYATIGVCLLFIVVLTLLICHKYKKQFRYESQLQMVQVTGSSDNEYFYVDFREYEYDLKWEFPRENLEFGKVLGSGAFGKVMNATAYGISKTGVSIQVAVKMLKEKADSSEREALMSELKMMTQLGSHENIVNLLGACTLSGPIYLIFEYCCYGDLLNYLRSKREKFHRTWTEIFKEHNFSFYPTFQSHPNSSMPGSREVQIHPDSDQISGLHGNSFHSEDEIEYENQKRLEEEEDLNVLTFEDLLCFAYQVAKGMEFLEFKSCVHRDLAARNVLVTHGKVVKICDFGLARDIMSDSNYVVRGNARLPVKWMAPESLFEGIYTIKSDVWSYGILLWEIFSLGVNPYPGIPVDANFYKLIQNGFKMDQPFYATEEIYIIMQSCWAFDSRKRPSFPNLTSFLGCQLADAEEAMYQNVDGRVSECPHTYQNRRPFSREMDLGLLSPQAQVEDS

[10] = test system: Tumour; test: Decrease in STAT5 phosphorylation at Tyr694 in tumor of CrTac:NCR-Foxn1nu (NCR) nude mouse xenografted with human MOLM13 cells at 50 to 150 mg/kg, po after 3 to 24 hrs; type: functional, organism-based; conditions: Neoplasm, MOLM-13; how it was run: as §3
[11] = Oral bioavailability in cynomolgus monkey; type: ADME, organism-based, Macaca fascicularis; conditions: in vivo; how it was run: as §1
[12] = Elimination half-life in iv dosed rat; type: ADME, organism-based; conditions: in vivo, read-out: beta t1/2 (converted); how it was run: as §1
[13] = biological target: Receptor-type tyrosine-protein kinase FLT3 (Homo sapiens, UniProt P36888, ITD); test: Binding affinity to FLT3 ITD mutant (unknown origin)
[14] = Clearance in iv dosed rat; type: ADME, organism-based; conditions: in vivo; how it was run: as §1

clearance [1]: 23.7 mL/min/kg
IC50 [2]: 23 nM
Kd [3]: 1 nM
AUC at 192 h [4]: 28 µM·h
IC50 [7]: 55 nM
bioavailability [8]: 75%
IC50 [9]: 1 nM
bioavailability [11]: 44%
half-life [12]: 5.5 h
Kd [13]: 4 nM
clearance [14]: 6.5 mL/min/kg
SMILES: C[C@H]1CC[C@H](n2c3cnccc3c3cnc(Nc4ccc5c(n4)CCN(C(=O)CO)C5)nc32)CC1
inhibition [5]: Active
inhibition in vivo at 150 mg/kg [6]: 100%
inhibition [10]: Active
